From ChEMBL document CHEMBL3044673, “Design, synthesis and insecticidal activity of novel phenylpyrazoles containing a 2,2,2-trichloro-1-alkoxyethyl moiety” (2010)

What was measured:
Type in all cases: functional
[1] = tested on: Aphis craccivora; assay: Insecticidal activity against Aphis craccivora (cowpea aphid) infested tender soybean shoots exposed to 50 mg/kg test compound solution assessed as insect mortality measured 24 hr post compound treatment
Method in brief: (§1)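 Soybean tender shoots carrying 60 aphids were dipped in test solutions. Solutions were made from a 200 mg L^-1 stock in dimethylformamide, diluted with water containing TW-20. Insects were laboratory-reared, tests were held at 25±1 °C, and mortality was scored.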

[2] = tested on: Aphis craccivora; assay: Insecticidal activity against Aphis craccivora (cowpea aphid) infested tender soybean shoots exposed to 200 mg/kg test compound solution assessed as insect mortality measured 24 hr post compound treatment; method in brief: as §1
[3] = tested on: Plutella xylostella; assay: Insecticidal activity against Plutella xylostella (diamondback moth) grown on compound pre-treated fresh cabbage leaves assessed as insect mortality at 10 mg/kg measured 3 days post compound treatment by leaf-dip method; settings: for mortality at 10 mg/kg: Plutella xylostella; for mortality: 10 mg/kg
Method in brief: (§2)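 Leaf-dip stomach-toxicity assay on laboratory-reared diamondback moth. Test solutions came from a 200 mg L^-1 stock in dimethylformamide, diluted with water containing TW-20. Control leaves were treated with water and dimethylformamide. Tests were held at 25±1 °C, percentage mortality was scored 3 days after treatment, and each treatment was run three times.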

[4] = tested on: Culex pipiens pallens; assay: Insecticidal activity against Culex pipiens pallens (mosquito) assessed as insect mortality at 50 ug/kg measured 1 day post compound treatment; settings: 24 h
Method in brief: (§3)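 Fourth-instar Culex pipiens pallens larvae, 20 per test, were laboratory-reared and placed in 100 mL of test solution made by adding 1 mL of compound dilution to 99 mL of water. Tests were held at 25±1 °C, percentage mortality was scored 1 day after treatment, and each test was run three times.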

[5] = tested on: Aphis craccivora; assay: Insecticidal activity against Aphis craccivora (cowpea aphid) infested tender soybean shoots exposed to 100 mg/kg test compound solution assessed as insect mortality measured 24 hr post compound treatment; method in brief: as §1
[6] = tested on: Plutella xylostella; assay: Insecticidal activity against Plutella xylostella (diamondback moth) grown on compound pre-treated fresh cabbage leaves assessed as insect mortality at 50 mg/kg measured 3 days post compound treatment by leaf-dip method; method in brief: as §2
[7] = tested on: Plutella xylostella; assay: Insecticidal activity against Plutella xylostella (diamondback moth) grown on compound pre-treated fresh cabbage leaves assessed as insect mortality at 200 mg/kg measured 3 days post compound treatment by leaf-dip method; method in brief: as §2
[8] = tested on: Aphis craccivora; assay: Insecticidal activity against Aphis craccivora (cowpea aphid) infested tender soybean shoots exposed to 5 mg/kg test compound solution assessed as insect mortality measured 24 hr post compound treatment; settings: for mortality at 5 mg/kg: Aphis craccivora, 24 h; for mortality: 5 mg/kg; method in brief: as §1
[9] = tested on: Aphis craccivora; assay: Insecticidal activity against Aphis craccivora (cowpea aphid) infested tender soybean shoots exposed to 10 mg/kg test compound solution assessed as insect mortality measured 24 hr post compound treatment; settings: for mortality at 10 mg/kg: Aphis craccivora, 24 h; method in brief: as §1
[10] = tested on: Plutella xylostella; assay: Insecticidal activity against Plutella xylostella (diamondback moth) grown on compound pre-treated fresh cabbage leaves assessed as insect mortality at 100 mg/kg measured 3 days post compound treatment by leaf-dip method; method in brief: as §2
[11] = tested on: Plutella xylostella; assay: Insecticidal activity against Plutella xylostella (diamondback moth) grown on compound pre-treated fresh cabbage leaves assessed as insect mortality at 25 mg/kg measured 3 days post compound treatment by leaf-dip method; settings: for mortality at 25 mg/kg: Plutella xylostella; method in brief: as §2
[12] = tested on: Culex pipiens pallens; assay: Insecticidal activity against Culex pipiens pallens (mosquito) assessed as insect mortality at 100 ug/kg measured 1 day post compound treatment; settings: for mortality at 0.1 mg/kg: Culex pipiens, 24 h; method in brief: as §3
[13] = tested on: Plutella xylostella; assay: Insecticidal activity against Plutella xylostella (diamondback moth) grown on compound pre-treated fresh cabbage leaves assessed as insect mortality at 5 mg/kg measured 3 days post compound treatment by leaf-dip method; settings: for mortality at 5 mg/kg: Plutella xylostella; for mortality: 5 mg/kg; method in brief: as §2
[14] = tested on: Aphis craccivora; assay: Insecticidal activity against Aphis craccivora (cowpea aphid) infested tender soybean shoots exposed to 25 mg/kg test compound solution assessed as insect mortality measured 24 hr post compound treatment; method in brief: as §1
[15] = tested on: Aphis craccivora; assay: Insecticidal activity against Aphis craccivora (cowpea aphid) infested tender soybean shoots exposed to 2.5 mg/kg test compound solution assessed as insect mortality measured 24 hr post compound treatment; settings: for mortality at 2.5 mg/kg: Aphis craccivora, 24 h; method in brief: as §1
[16] = tested on: Culex pipiens pallens; assay: Insecticidal activity against Culex pipiens pallens (mosquito) assessed as insect mortality at 25 ug/kg measured 1 day post compound treatment; settings: 24 h; method in brief: as §3
[17] = tested on: Plutella xylostella; assay: Insecticidal activity against Plutella xylostella (diamondback moth) grown on compound pre-treated fresh cabbage leaves assessed as insect mortality at 2.5 mg/kg measured 3 days post compound treatment by leaf-dip method; method in brief: as §2
[18] = tested on: Culex pipiens pallens; assay: Insecticidal activity against Culex pipiens pallens (mosquito) assessed as insect mortality at 10 ug/kg measured 1 day post compound treatment; settings: 24 h; method in brief: as §3

| SMILES | mortality at 50 mg/kg [1] [%] | mortality at 200 mg/kg [2] [%] | mortality at 10 mg/kg [3] [%] | mortality at 0.05 mg/kg [4] [%] | mortality at 100 mg/kg [5] [%] | mortality at 50 mg/kg [6] [%] | mortality at 200 mg/kg [7] [%] | mortality at 5 mg/kg [8] [%] | mortality at 10 mg/kg [9] [%] | mortality at 100 mg/kg [10] [%] | mortality at 25 mg/kg [11] [%] | mortality at 0.1 mg/kg [12] [%] | mortality at 5 mg/kg [13] [%] | mortality at 25 mg/kg [14] [%] | mortality at 2.5 mg/kg [15] [%] | mortality at 0.025 mg/kg [16] [%] | mortality at 2.5 mg/kg [17] [%] | mortality [12] [%] | also measured |
| --- | --- | --- | --- | --- | --- | --- | --- | --- | --- | --- | --- | --- | --- | --- | --- | --- | --- | --- | --- |
| CC[S+]([O-])c1c(C#N)nn(-c2c(Cl)cc(C(F)(F)F)cc2Cl)c1NC(OCCCl)C(Cl)(Cl)Cl (stereo not drawn) | 100 | 100 | 32 | 0 | 100 | 100 | 100 | 0 | 48 | 100 | 46 | 100 | 0 | 100 |  |  |  |  |  |
| CC[S+]([O-])c1c(C#N)nn(-c2c(Cl)cc(C(F)(F)F)cc2Cl)c1NC(OCCF)C(Cl)(Cl)Cl (stereo not drawn) | 100 | 100 | 30 | 20 | 100 | 91 | 100 | 73 | 100 | 100 | 46 | 100 | 0 | 100 | 43 |  |  |  |  |
| CCOC(Nc1c([S+]([O-])CC)c(C#N)nn1-c1c(Cl)cc(C(F)(F)F)cc1Cl)C(Cl)(Cl)Cl (stereo not drawn) | 100 | 100 | 72 | 100 | 100 | 100 | 100 | 81 | 100 | 100 | 100 | 100 | 29 | 100 | 0 | 40 | 0 |  |  |
| CC[S+]([O-])c1c(C#N)nn(-c2c(Cl)cc(C(F)(F)F)cc2Cl)c1NC(OC)C(Cl)(Cl)Cl (stereo not drawn) | 100 | 100 | 0 | 100 | 100 | 86 | 100 | 76 | 87 | 100 | 31 | 100 |  | 96 | 0 | 0 |  |  |  |
| CCOC(Nc1c([S+](C)[O-])c(C#N)nn1-c1c(Cl)cc(C(F)(F)F)cc1Cl)C(Cl)(Cl)Cl (stereo not drawn) | 100 | 100 | 85 | 100 | 100 | 100 | 100 | 63 | 85 | 100 | 100 | 100 | 63 | 100 | 0 | 30 | 0 |  |  |
| CSc1c(C#N)nn(-c2c(Cl)cc(C(F)(F)F)cc2Cl)c1NC(OCCF)C(Cl)(Cl)Cl (stereo not drawn) | 100 | 100 | 89 | 100 | 100 | 100 | 100 | 28 | 62 | 100 | 100 | 100 | 81 | 74 | 0 | 100 | 34 |  | mortality at 0.01 mg/kg [18]: 40% |
| C[S+]([O-])c1c(C#N)nn(-c2c(Cl)cc(C(F)(F)F)cc2Cl)c1NC(OCCF)C(Cl)(Cl)Cl (stereo in doubt; 7d-1) |  |  |  |  |  |  |  |  |  |  |  |  |  |  |  |  |  | 20 | mortality [3]: 77%; mortality [8]: 72%; mortality ([15]; 2.5 mg/kg): 43%; mortality ([11]; 25 mg/kg): 92%; mortality [13]: 56% |
| C[S+]([O-])c1c(C#N)nn(-c2c(Cl)cc(C(F)(F)F)cc2Cl)c1NC(OCCF)C(Cl)(Cl)Cl (stereo in doubt; 7d-2) | 100 | 100 | 76 |  | 100 | 100 | 100 | 70 | 100 | 100 | 89 |  | 54 | 100 | 46 |  | 0 | 50 |  |
| C[S+]([O-])c1c(C#N)nn(-c2c(Cl)cc(C(F)(F)F)cc2Cl)c1NC(OCCCl)C(Cl)(Cl)Cl (stereo in doubt; 7e-1) |  |  |  | 40 |  |  |  |  |  |  |  |  |  |  |  |  |  | 100 | mortality [3]: 81%; mortality [8]: 61%; mortality ([9]; 10 mg/kg): 96%; mortality [13]: 60% |
| C[S+]([O-])c1c(C#N)nn(-c2c(Cl)cc(C(F)(F)F)cc2Cl)c1NC(OCCCl)C(Cl)(Cl)Cl (stereo in doubt; 7e-2) | 100 | 100 | 79 |  | 100 | 100 | 100 | 68 | 100 | 100 | 100 |  | 56 | 100 | 0 |  | 0 | 50 |  |
